Data from paper PMC4058332 (ChemMedChem, 2013).
Entries after “also recorded” stand apart in the source; their conditions may differ.

Legend:
[1] = biological target: uPAR (Homo sapiens, UniProt Q03405); test: Fluorescence polarization competition assay, displacement of AE147-FAM peptide; assay type: binding; settings: uPAR 320 nM, AE147-FAM 100 nM
Procedure, shortened: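 Competition binding: test compound diluted in DMSO, then in PBS with 0.01% Triton X-100 (final 100 μM to 0.046 μM). uPAR preincubated with compound ≥15 min, then fluorescein-labelled AE147 peptide added (final uPAR 320 nM, peptide 100 nM, DMSO 2%). Duplicate wells; polarization read at ex 485/em 530 nm. mP values converted to % inhibition; Ki from an online Ki calculator.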

[2] = test system: AsPC-1 cells; test: Cell viability by MTT assay, 3 days; assay type: cell-based; settings: Homo sapiens, ASPC1, read-out: IC50, MTT
Procedure, shortened: (§1)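 Cells (10^4/well) plated overnight, then exposed to test compound or DMSO control for 3 days. Viability by MTT, absorbance 570 nm with 630 nm reference. Culture: MDA-MB-231 and PANC-1 in DMEM, AsPC-1 in RPMI medium, each with 10% FBS and 1% penicillin/streptomycin, 37°C, 5% CO2.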

[3] = test system: PANC-1 cells; test: Cell viability by MTT assay, 3 days; assay type: cell-based; settings: Homo sapiens, PANC-1, read-out: IC50, MTT
Procedure, shortened: as §1

[4] = test system: MDA-MB-231 cells; test: Cell viability by MTT at 16 h, time frame of invasion and migration studies; assay type: cell-based
Procedure, shortened: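 MDA-MB-231 viability read by MTT after 16 h exposure to test compound, matching the time frame of the invasion and migration assays.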

[5] = test system: MDA-MB-231 invasion; test: Matrigel Boyden chamber invasion assay; assay type: cell-based
Procedure, shortened: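 Matrigel invasion chambers; insert underside coated with 30 ng μl-1 fibronectin overnight at 4 °C; inserts equilibrated 2 h in serum-free medium. After 4 h starvation, 5 × 10^4 MDA-MB-231 cells in 0.1% FBS medium with test compound or 1% DMSO placed upper; 10% FBS medium with same compound lower. After 16 h at 37°C, invaded cells methanol-fixed, hematoxylin-stained, counted in ten 200× fields.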

[6] = test system: MDA-MB-231 cells; test: Cell viability by MTT assay, 3 days; assay type: cell-based; settings: Homo sapiens, MDA-MB-231, read-out: IC50, MTT
Procedure, shortened: as §1

[7] = test system: MDA-MB-231 matrix metalloproteinase (MMP-9) activity; test: Gelatin zymography; assay type: cell-based; settings: read-out: IC50, MMP-9 activity, 24 h treatment
Procedure, shortened: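 MDA-MB-231 cells treated with test compound 24 h in serum-free medium. Conditioned medium concentrated and run on 7.5% SDS gels with 1 mg/mL gelatin. Gels washed twice in 2.5% Triton X-100 (30 min, room temperature), incubated 36 h at 37 °C in 50 mM Tris-HCl pH 7.6, 200 mM NaCl, 10 mM CaCl2, 0.02% Brij 35. Coomassie-stained; clear MMP-9 bands quantified by imaging.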

[8] = test system: MDA-MB-231 cells; test: Apoptosis assay, flow cytometry with Annexin V-FITC and PI staining; assay type: cell-based; settings: 24 h; for Percentage apoptosis: Annexin V-positive/PI-negative cells; for Percentage necrosis: Annexin V-positive/PI-positive cells
Procedure, shortened: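 MDA-MB-231 cells exposed 24 h to test compound at increasing concentrations or 1% DMSO, stained with Annexin V-FITC and PI, and analysed by flow cytometry. Apoptotic = Annexin V-positive/PI-negative; necrotic = Annexin V-positive/PI-positive, each as % of cells.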

[9] = test system: MDA-MB-231 cell adhesion; test: Cell adhesion to fibronectin; assay type: cell-based; settings: Homo sapiens, MDA-MB-231, read-out: IC50, cell adhesion
Procedure, shortened: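 Wells coated with 15 ng μl-1 fibronectin overnight at 4 °C, blocked 1 h with 2% BSA/PBS. MDA-MB-231 cells serum-starved 4 h, suspended at 2.5 × 10^4 cells ml-1 in 0.1% FBS DMEM with test compound at various concentrations or DMSO, and held 90 min at 37 °C. Washed three times with PBS; adherent cells by MTT (570/630 nm).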

[10] = test system: MDA-MB-231 migration; test: Wound healing migration assay; assay type: cell-based
Procedure, shortened: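 Confluent MDA-MB-231 monolayers scratched with a pipette tip, washed, and cultured in complete medium with test compound. Wound closure measured as distance between wound edges in three random regions immediately after wounding and at 16 h and 40 h, by microscopy.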

[11] = test system: phospho-p44/42 MAPK in MDA-MB-231 cells; test: Western blot analysis of p44/42 MAPK phosphorylation; assay type: cell-based; settings: 50 μM, 30 min, serum starved cells on fibronectin
Procedure, shortened: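 Serum-starved MDA-MB-231 cells (1.5 × 10^6/well) plated on wells coated with 30 ng μl-1 fibronectin, with 50 μM test compound or DMSO, for 30 min. Lysed in RIPA with protease/phosphatase inhibitors. 30 μg protein run on 10% SDS-PAGE and blotted. Probed overnight at 4°C with phospho-p44/42 (Thr202/Tyr204) or total p44/42 antibodies (1:2000), then fluorescent secondaries; actin loading control.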

[12] = test system: NF-κB, HIF1α and ERK in MDA-MB-231 cells; test: Luciferase reporter assay; assay type: cell-based; settings: 25 μM
Procedure, shortened: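 MDA-MB-231 cells transfected with pathway-focused reporters (NF-κB, hypoxia, MAPK/ERK); medium switched to complete DMEM (10% FBS) 16 h after transfection. Test compound (25 μM) added at 46 h; dual-luciferase readout (firefly/Renilla) at 48 h. Fold change = normalized ratio of treated reporter divided by that of untreated reporter; triplicate.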

[13] = biological target: urokinase receptor (uPAR) (UniProt Q03405); test: fluorescence polarisation
urokinase receptor (uPAR), sequence (Q03405 23-305): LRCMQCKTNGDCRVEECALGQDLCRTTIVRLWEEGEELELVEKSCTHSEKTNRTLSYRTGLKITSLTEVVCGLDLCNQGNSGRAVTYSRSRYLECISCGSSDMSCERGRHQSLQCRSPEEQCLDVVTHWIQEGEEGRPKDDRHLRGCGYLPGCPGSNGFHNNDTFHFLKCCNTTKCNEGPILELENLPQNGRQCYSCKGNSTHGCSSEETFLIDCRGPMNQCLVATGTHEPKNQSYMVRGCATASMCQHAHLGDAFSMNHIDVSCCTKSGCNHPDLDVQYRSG

uPAR, sequence (Q03405 23-335): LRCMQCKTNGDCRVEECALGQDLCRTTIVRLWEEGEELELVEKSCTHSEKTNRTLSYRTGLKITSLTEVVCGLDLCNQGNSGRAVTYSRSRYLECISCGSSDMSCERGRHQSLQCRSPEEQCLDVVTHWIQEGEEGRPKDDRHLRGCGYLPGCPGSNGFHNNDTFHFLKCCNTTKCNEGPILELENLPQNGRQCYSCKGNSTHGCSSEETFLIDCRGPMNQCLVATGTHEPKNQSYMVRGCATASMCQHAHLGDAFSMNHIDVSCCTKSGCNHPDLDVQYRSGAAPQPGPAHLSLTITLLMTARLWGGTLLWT

Molecule	Ki ([1]; Ki)	Percentage apoptosis ([8]; 1 μM)	Percentage necrosis ([8]; 1 μM)	Percentage apoptosis ([8]; 10 μM)	Percentage necrosis ([8]; 10 μM)	Percentage apoptosis ([8]; 25 μM)	Percentage necrosis ([8]; 25 μM)	Percentage apoptosis ([8]; 50 μM)	Percentage necrosis ([8]; 50 μM)	effect on p44/42 MAPK phosphorylation [11]	also measured
CCOc1ccccc1NC(=O)C1CC(=O)N(c2ccc(OC)cc2)C1c1ccc(OC)cc1 (stereo not shown) [compound 3, N-(2-ethoxyphenyl)-1,2-bis(4-methoxyphenyl)-5-oxopyrrolidine-3-carboxamide]		2%	6%	1%	3%	2%	8%	4%	7%	no inhibition	cytotoxicity ([4]; 25 μM, MTT at 16 h): not cytotoxic; effect on invasion ([5]; 25 μM): moderate inhibition of invasion; inhibition at 25 µM ([5]; Homo sapiens, MDA-MB-231, read-out: inhibition of cell invasion): 50%; effect on migration ([10]; 25 μM, wound healing): no effect on migration
COc1ccc(N2C(=O)CCC(C(=O)Nc3ccc(OC)cc3OC)C2c2ccc(F)cc2)cc1 (stereo not drawn) [compound 4, anti-N-(2,4-dimethoxyphenyl)-2-(4-fluorophenyl)-1-(4-methoxyphenyl)-6-oxopiperidine-3-carboxamide]		4%	3%	2%	14%	3%	6%	3%	5%	no inhibition	Ki [1]: 18.9 µM
fluorescently-labeled AE147 peptide AE147-FAM											Kd [13]: 0.499 µM

More lines, main results first:

Ki ([1]; Ki)	Molecule	Percentage apoptosis ([8]; 1 μM)	Percentage necrosis ([8]; 1 μM)	Percentage apoptosis ([8]; 10 μM)	Percentage necrosis ([8]; 10 μM)	Percentage apoptosis ([8]; 25 μM)	Percentage necrosis ([8]; 25 μM)	Percentage apoptosis ([8]; 50 μM)	Percentage necrosis ([8]; 50 μM)	effect on p44/42 MAPK phosphorylation [11]	also measured
51.2 µM	COc1cc(NC(=O)c2cnn(-c3ccc(C)c(C)c3)c2C2CCNCC2)cc(C(F)(F)F)c1 [1e, 1-(3,4-dimethylphenyl)-N-(3-methoxy-5-(trifluoromethyl)phenyl)-5-(piperidin-4-yl)-1H-pyrazole-4-carboxamide]										
17.2 µM	Cc1ccc(-n2ncc(C(=O)Nc3ccccc3OCc3ccccc3)c2C2CCNCC2)cc1C [1f, N-(2-(benzyloxy)phenyl)-1-(3,4-dimethylphenyl)-5-(piperidin-4-yl)-1H-pyrazole-4-carboxamide]	3%	7%	45%	15%	76%	8%	61%	21%	significantly impaired	IC50 [2]: 14 µM; IC50 [3]: 22 µM; inhibition at 10 µM ([4]; Homo sapiens, MDA-MB-231, 16 h, read-out: inhibition of cell growth): 20%; effect on invasion ([5]; 10 μM): inhibited invasion; effect on invasion ([5]; 25 μM): completely inhibited invasion; also recorded: complete inhibition of invasion; IC50 ([5]; Homo sapiens, MDA-MB-231, read-out: IC50, invasion): < 10 µM; IC50 [6]: 25 µM; IC50 [7]: 28 µM; IC50 [9]: ~25 µM; inhibition at 25 µM ([10]; Homo sapiens, MDA-MB-231, read-out: inhibition of cell migration): 70%; effect on NF-κB, HIF1α and ERK reporter pathways [12]: impaired all three pathways
28.3 µM	Cc1ccc(-n2ncc(C(=O)NCCc3ccc(F)cc3)c2C2CCNCC2)cc1C [1g, 1-(3,4-dimethylphenyl)-N-(4-fluorophenethyl)-5-(piperidin-4-yl)-1H-pyrazole-4-carboxamide]										
63.3 µM	Cc1ccc(-n2ncc(C(=O)Nc3ccc(C(C)C)cc3)c2C2CCNCC2)cc1C [1h, 1-(3,4-dimethylphenyl)-N-(4-isopropylphenyl)-5-(piperidin-4-yl)-1H-pyrazole-4-carboxamide]										
31.9 µM	CCCc1ccc(NC(=O)c2cnn(-c3ccc(C)c(C)c3)c2C2CCNCC2)cc1 [1i, 1-(3,4-dimethylphenyl)-5-(piperidin-4-yl)-N-(4-propylphenyl)-1H-pyrazole-4-carboxamide]	11%	7%	6%	9%	46%	10%	86%	12%	significantly impaired	
